The source of these data is ChEMBL document CHEMBL3421541, “Benzaldehyde Schiff bases regulation to the metabolism, hemolysis, and virulence genes expression in vitro and their structure-microbicidal activity relationship” (2015).

In brackets after ≈: the same amount, converted by molar mass. Activity calls are given as the source filed them.

The subject of one assay is Escherichia coli. The experiment in a line: Antibacterial activity against Escherichia coli assessed as growth inhibition at 100 umol/L after 8 hrs by ELISA plate reader analysis relative to control. It is filed as functional. Particulars: read-out: GI. The method in brief:
(§1)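 Bacteria were seeded at 1×10^5 CFU/mL in LB, and compound was added to 100 µmol/L final. Compounds came from DMSO stock, with DMSO ≤1% (v/v) final. Cultures were shaken at 37 °C for 8 h and read at OD450. Inhibition % = (OD vehicle control − OD sample)/OD vehicle control × 100. Values are the mean of three independent experiments.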

The subject of assay [1] is Staphylococcus aureus. The experiment in a line: Upregulation of hla gene expression in Staphylococcus aureus at 50 umol/L after 8 hrs by real-time RT-PCR analysis relative to control. It counts as functional, organism-based. The method in brief:
(§2)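 S. aureus ATCC 25923 at 2×10^7 CFU/mL in LB was exposed to 50 µmol/L compound, or LB alone, for 8 h at 37 °C. Total RNA was analysed by TaqMan real-time RT-PCR or semi-quantitative RT-PCR, normalised to gyrB. Fold change is versus time-matched medium-only cultures, with data pooled from three experiments.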
(In qPCR the cycle at which signal appears reflects the starting amount.)

The test system of assay [2] is Staphylococcus aureus. Briefly: Antibacterial activity against Staphylococcus aureus assessed as lowest concentration required to reduce growth by 1% after 8 hrs by ELISA plate reader analysis relative to control. It counts as functional. The essentials: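 MBC was found by broth microdilution. Inocula of 1×10^5 CFU/mL in LB were shaken at 37 °C with a series of compound concentrations, then read at OD450. MBC was defined as the lowest concentration reducing growth by 1% versus the inoculum control. Three independent experiments were run.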

The subject of assay [3] is Staphylococcus aureus. Briefly: Upregulation of sbi gene expression in Staphylococcus aureus at 50 umol/L after 8 hrs by semi-quantitative RT-PCR analysis relative to control. It counts as functional, organism-based. The method in brief: as §2
Assay [4] deals with Staphylococcus aureus. Briefly: Antibacterial activity against Staphylococcus aureus assessed as growth inhibition at 100 umol/L after 8 hrs by ELISA plate reader analysis relative to control. It counts as functional. Particulars: read-out: GI. The method in brief:
as §1

Assay [5] has as its system Staphylococcus aureus. Briefly: Downregulation of saeR gene expression in Staphylococcus aureus at 50 umol/L after 8 hrs by semi-quantitative RT-PCR analysis relative to control. It is filed as functional, organism-based. The method in brief:
as §2

Assay [6] has as its system Staphylococcus aureus. The experiment in a line: Upregulation of sbi gene expression in Staphylococcus aureus at 50 umol/L after 8 hrs by real-time RT-PCR analysis relative to control. It counts as functional, organism-based. The method in brief:
as §2

Assay [7] deals with Staphylococcus aureus. The experiment in a line: Upregulation of hla gene expression in Staphylococcus aureus at 50 umol/L after 8 hrs by semi-quantitative RT-PCR analysis relative to control. It counts as functional, organism-based. The method in brief:
as §2

Assay [8] has as its system Staphylococcus aureus. The experiment in a line: Downregulation of saeR gene expression in Staphylococcus aureus at 50 umol/L after 8 hrs by real-time RT-PCR analysis relative to control. It counts as functional, organism-based. The essentials: as §2
In assay [9] the test system is Staphylococcus aureus. Briefly: Upregulation of mecA gene expression in Staphylococcus aureus at 50 umol/L after 8 hrs by semi-quantitative RT-PCR analysis relative to control. It counts as functional, organism-based. The method in brief:
as §2

Assay [10] deals with Staphylococcus aureus. The experiment in a line: Upregulation of mecA gene expression in Staphylococcus aureus at 50 umol/L after 8 hrs by real-time RT-PCR analysis relative to control. It counts as functional, organism-based. The essentials:
as §2

The subject of the next assay is Bacillus subtilis. Briefly: Antibacterial activity against Bacillus subtilis assessed as growth inhibition at 100 umol/L after 8 hrs by ELISA plate reader analysis relative to control. It counts as functional. The settings on record: read-out: GI. The essentials:
as §1

Assay [11] has as its system Staphylococcus aureus. Briefly: Downregulation of mecA gene expression in Staphylococcus aureus at 50 umol/L after 8 hrs by semi-quantitative RT-PCR analysis relative to control. It counts as functional. The essentials:
as §2

Assay [12] has as its system Staphylococcus aureus. The experiment in a line: Downregulation of hla gene expression in Staphylococcus aureus at 50 umol/L after 8 hrs by semi-quantitative RT-PCR analysis relative to control. It counts as functional, organism-based. The essentials:
as §2

Assay [13] relates to Staphylococcus aureus. The experiment in a line: Downregulation of hla gene expression in Staphylococcus aureus at 50 umol/L after 8 hrs by real-time RT-PCR analysis relative to control. It is filed as functional, organism-based. The essentials: as §2
For assay [14], the system named is Staphylococcus aureus. The experiment in a line: Downregulation of mecA gene expression in Staphylococcus aureus at 50 umol/L after 8 hrs by real-time RT-PCR analysis relative to control. It counts as functional. The method in brief: as §2

One may read the MBC as the lowest tested concentration that kills the bacteria rather than only halting them. With `COC(=O)[C@H](Cc1ccccc1)/N=C/c1ccccc1O`, the figures for the inhibition of growth at 100 µM with Escherichia coli, in the assay on Staphylococcus aureus [4] and in the assay with Bacillus subtilis were 14.6%, 86.9% and 4.21%, respectively. The result in the assay on Staphylococcus aureus [1], with Staphylococcus aureus [3], in the assay on Staphylococcus aureus [5], in the assay with Staphylococcus aureus [6], with Staphylococcus aureus [7] and with Staphylococcus aureus [8] was Active. The result in the assay with Staphylococcus aureus [9] and with Staphylococcus aureus [10] was Active. Moreover, the MBC in the assay on Staphylococcus aureus [2] amounted to 13.8 µM (≈ 3.91 µg/mL).
Take `CC(C)(C)c1cc(/C=N/NC(=O)c2ccccc2O)c(O)c(C(C)(C)C)c1`: the values for the inhibition of growth at 100 µM with Escherichia coli and in the assay with Staphylococcus aureus [4] were 13.9% and 70.9%, respectively. In addition, the “fold change (FC)” value in the assay on Staphylococcus aureus [11] and with Staphylococcus aureus [14] was 2 each time. In addition, the MBC in the assay on Staphylococcus aureus [2] was 19 µM (≈ 7 µg/mL). The outcome in the assay with Staphylococcus aureus [3], in the assay on Staphylococcus aureus [12], in the assay on Staphylococcus aureus [13], with Staphylococcus aureus [5], with Staphylococcus aureus [6] and with Staphylococcus aureus [8] was Active.
